We go through seven compounds from PMC7883929 (Molecular Vision, 2021).

Entries after “also recorded” stand apart in the source; their conditions may differ. Where two headings read alike, the source gives them in different places.

For experiment [1], the system named is laser-induced glaucoma model in monkeys. The following applies: at 6 h, cited from earlier work.
The conditions of experiment [2]: cited from earlier work.
The test system of another experiment is hTM-80 cells. As to the kind of experiment: Superoxide dismutase activity assay. The experiment is classed as cell-based, human. The following applies: 100 µM, overnight/24 h.
A further experiment deals with normotensive rat eyes. As to the kind of experiment: IOP measurement in normotensive Sprague Dawley rats. The experiment is classed as in vivo. The note with it: Travoprost 0.004% single eye drop, 6 h time point only. An outline of the steps: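 Adult (10-week) female Sprague Dawley rats, n = 3/group, housed under dim light (90 lux) and dosed under a masked protocol. Each received a single 30 µl topical drop in PBS: saline vehicle, 0.004% travoprost positive control, or test compound. IOP was read by TonoLab rebound tonometry at 0, 3, 6, 24, 48 and 72 h. The contralateral eye served as control. Dosing was repeated three times per rat after 7-day washouts. Rank-sum test, mean ± SEM.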

For `CC1(C)CC(O[N+](=O)[O-])CC(C)(C)N1[O]` [4-nitro-TEMPOL], in experiment [1] (dose 150 µg/eye drop), the IOP lowering is 20%. Regarding `O=C(CCC/C=C\C[C@@H]1[C@@H](CC[C@@H](O)CCc2ccccc2)[C@H](O)C[C@@H]1O)OCCCCO[N+](=O)[O-]` [LBN, Latanoprostene bunod], in experiment [2], the IOP-lowering ability is −9.0 mm/Hg.

On to `[NH-]c1c[n+](N2CCOCC2)no1` [SIN-1, Linsidomine], for which the “SOD enzyme level (in words)” value in the experiment with hTM-80 cells is “did not increase the SOD enzyme; also recorded: did not increase the SOD level”.

As to `CC1(C)CC(N)CC(C)(C)N1[O]` [SA-3, 4-amino TEMPOL], the “SOD enzyme level (in words)” value in the experiment on hTM-80 cells is listed as “the effect was comparable to that of a standard SOD mimetic SA-3 compound”. Consider `O=[N+]([O-])OCC(CO[N+](=O)[O-])O[N+](=O)[O-]` [GTN, glyceryl trinitrate], for which the IOP lowering in experiment [1] (dose 500 µg) is reported as 13%. For the compound `CC(C)OC(=O)CCC/C=C\C[C@@H]1[C@@H](CC[C@@H](O)CCc2ccccc2)[C@H](O)C[C@@H]1O` [latanoprost], in experiment [2], the IOP-lowering ability is −7.7 mm/Hg.

In the experiment on normotensive rat eyes, `CC(C)OC(=O)CCC/C=C\C[C@@H]1[C@@H](/C=C/[C@@H](O)COc2cccc(C(F)(F)F)c2)[C@H](O)C[C@@H]1O` [Travoprost] came in with an IOP lowering of 14%.
